Data as given in ChEMBL document CHEMBL1152279 (J Med Chem, 2008).

Columns and labels:
Histamine H2 receptor [1] = target: T1, Histamine H2 receptor (Cavia porcellus, UniProt P47747); assay: Activity at guinea pig recombinant histamine H2 receptor-Gsalpha fusion protein expressed in Sf9 cells by steady-state GTPase activity assay
Method in brief: (§1)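 Membranes from Sf9 insect cells expressing the receptor construct named in each line: hH1R with RGS4, hH2R-GsR or gpH2R-GsR fusion, hH3R with GRi, Gβ1γ2 and RGS4, or hH4R-RGS19 fusion with GRi2 and Gβ1γ2. Values are mean ± SEM.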

Histamine H4 receptor = Histamine H4 receptor (Homo sapiens, UniProt Q9H3N8); assay: Activity at human recombinant histamine H4 receptor-RGS19 fusion protein expressed in Sf9 cells coexpressing Galphai2 and G-beta-1-gamma-2 by steady-state GTPase activity assay
Histamine H3 receptor [2] = target: T2, Histamine H3 receptor (Homo sapiens, UniProt Q9Y5N1); assay: Activity at human recombinant histamine H3 receptor expressed in Sf9 cells coexpressing Galphai, G-beta-1-gamma-2 and RGS4 by steady-state GTPase activity assay
Method in brief: (§2)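 Membranes from Sf9 insect cells expressing the receptor construct named in each line: hH1R with RGS4, hH2R-GsR or gpH2R-GsR fusion, hH3R with GRi, Gβ1γ2 and RGS4, or hH4R-RGS19 fusion with GRi2 and Gβ1γ2. […] Values are mean ± SEM.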

Histamine H2 receptor [3] = target: T1, Histamine H2 receptor; assay: Agonist activity at histamine H2 receptor in guinea pig spontaneously beating right atrium assessed as positive chronotropic activity; assay type: functional, tissue-based, Cardiac atrium
Histamine H2 receptor [4] = target: T3, Histamine H2 receptor (Homo sapiens, UniProt P25021); assay: Activity at human recombinant histamine H2 receptor-Gsalpha fusion protein expressed in Sf9 cells by steady-state GTPase activity assay; method in brief: as §1
[5] = target: Histamine H1 receptor (Cavia porcellus) (UniProt P31389); assay: Antagonist activity at histamine H1 receptor in guinea pig ileum assessed as […]
[6] = target: Histamine H2 receptor (Cavia porcellus) (UniProt P47747); assay: Agonist activity at histamine H2 receptor in guinea pig spontaneously beating right atrium assessed as positive chronotropic activity relative to histamine; assay type: functional, tissue-based; conditions: Cardiac atrium
[7] = Dissociation constant, pKa of the compound; assay type: physicochemical
Histamine H2 receptor [8] = target: T3, Histamine H2 receptor; assay: Activity at human recombinant histamine H2 receptor-Gsalpha fusion protein expressed in Sf9 cells by steady-state GTPase activity assay relative to histamine; method in brief: as §2
Histamine H3 receptor [9] = target: T2, Histamine H3 receptor; assay: Activity at human recombinant histamine H3 receptor expressed in Sf9 cells coexpressing Galphai2, G-beta-1-gamma-2 and RGS4 by steady-state GTPase activity assay relative to histamine; method in brief: as §2
[10] = target: Histamine H1 receptor (Homo sapiens) (UniProt P35367); assay: Antagonist activity at histamine H1 receptor in human U373 MG cells assessed as inhibition of histamine-induced intracellular calcium level preincubated for 15 mins prior to histamine challenge; assay type: functional, cell-based; conditions: U-373MG ATCC
Method in brief: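 U373-MG human cells expressing H1R, calcium assay. […] KB was derived from IC50 by the Cheng-Prusoff equation. Values are the mean of two experiments.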

[11] = target: Histamine H1 receptor (Homo sapiens) (UniProt P35367); assay: Activity at human recombinant histamine H1 receptor expressed in Sf9 cells coexpressing RGS4 by steady-state GTPase activity assay relative to histamine; method in brief: as §2
[12] = target: Histamine H2 receptor (Cavia porcellus) (UniProt P47747); assay: Activity at guinea pig recombinant histamine H2 receptor-Gsalpha fusion protein expressed in Sf9 cells by steady-state GTPase activity assay relative to histamine; method in brief: as §2
Histamine H1 receptor = Histamine H1 receptor (Cavia porcellus, UniProt P31389); assay: Antagonist activity at histamine H1 receptor in guinea pig ileum assessed as inhibition of histamine-induced […]; assay type: functional, tissue-based; conditions: for Kb: read-out: pA2 (converted)
[13] = target: Histamine H2 receptor (Cavia porcellus) (UniProt P47747); assay: Antagonist activity at histamine H2 receptor in guinea pig spontaneously beating right atrium assessed as histamine Emax at 58 uM; assay type: functional, tissue-based; conditions: Cardiac atrium
[14] = target: Histamine H2 receptor (Cavia porcellus) (UniProt P47747); assay: Antagonist activity at histamine H2 receptor in guinea pig spontaneously beating right atrium assessed as positive chronotropic activity at 58 uM relative to histamine; assay type: functional, tissue-based; conditions: Cardiac atrium
[15] = Terminal half life in nude mouse plasma; assay type: ADME, organism-based; conditions: read-out: beta t1/2
Histamine H2 receptor [16] = target: T1, Histamine H2 receptor; assay: Antagonist activity at histamine H2 receptor in guinea pig spontaneously beating right atrium assessed as inhibition of histamine-induced positive chronotropic activity; assay type: functional, tissue-based, Cardiac atrium

Chain of Histamine H1 receptor (P31389 whole entry): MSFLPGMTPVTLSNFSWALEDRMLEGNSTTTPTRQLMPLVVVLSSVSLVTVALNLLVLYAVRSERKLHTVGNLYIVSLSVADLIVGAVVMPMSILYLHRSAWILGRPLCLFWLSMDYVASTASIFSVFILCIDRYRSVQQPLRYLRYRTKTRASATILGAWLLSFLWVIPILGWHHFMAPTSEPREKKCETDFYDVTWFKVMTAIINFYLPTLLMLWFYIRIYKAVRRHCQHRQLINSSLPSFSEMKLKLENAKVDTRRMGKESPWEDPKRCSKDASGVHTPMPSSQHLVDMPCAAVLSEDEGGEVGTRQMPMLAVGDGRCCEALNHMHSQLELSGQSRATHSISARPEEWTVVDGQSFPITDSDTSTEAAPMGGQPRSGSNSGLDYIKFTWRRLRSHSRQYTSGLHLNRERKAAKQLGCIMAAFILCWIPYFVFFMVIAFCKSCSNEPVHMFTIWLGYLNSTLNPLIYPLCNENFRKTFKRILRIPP
Chain of Histamine H1 receptor (Cavia porcellus) (P31389 whole entry): as above
T3 sequence (P25021 whole entry, the tested form may be a part): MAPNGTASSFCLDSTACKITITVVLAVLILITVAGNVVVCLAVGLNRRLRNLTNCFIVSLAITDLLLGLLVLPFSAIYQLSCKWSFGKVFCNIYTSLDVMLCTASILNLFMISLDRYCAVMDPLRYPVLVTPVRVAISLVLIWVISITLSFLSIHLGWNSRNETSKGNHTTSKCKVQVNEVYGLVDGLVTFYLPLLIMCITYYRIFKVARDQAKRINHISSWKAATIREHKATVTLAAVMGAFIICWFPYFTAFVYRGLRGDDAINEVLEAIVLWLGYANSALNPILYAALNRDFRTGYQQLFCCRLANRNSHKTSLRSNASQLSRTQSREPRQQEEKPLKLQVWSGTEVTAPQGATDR
Chain of Histamine H1 receptor (Homo sapiens) (P35367 whole entry, the tested form may be a part): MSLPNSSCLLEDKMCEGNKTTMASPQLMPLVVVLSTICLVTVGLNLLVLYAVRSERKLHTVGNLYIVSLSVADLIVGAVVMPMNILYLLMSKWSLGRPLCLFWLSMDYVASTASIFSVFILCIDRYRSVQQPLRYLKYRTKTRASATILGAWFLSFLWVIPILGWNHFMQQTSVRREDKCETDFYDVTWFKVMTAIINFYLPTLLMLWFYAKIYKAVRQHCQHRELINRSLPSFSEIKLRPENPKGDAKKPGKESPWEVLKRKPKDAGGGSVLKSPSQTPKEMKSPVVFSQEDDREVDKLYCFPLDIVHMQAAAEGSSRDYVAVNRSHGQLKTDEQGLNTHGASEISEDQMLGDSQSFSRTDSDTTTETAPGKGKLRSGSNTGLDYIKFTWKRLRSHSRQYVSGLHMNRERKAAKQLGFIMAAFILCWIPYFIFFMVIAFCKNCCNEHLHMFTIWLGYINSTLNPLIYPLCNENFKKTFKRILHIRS
Chain of Histamine H2 receptor (Cavia porcellus) (P47747 whole entry, the tested form may be a part): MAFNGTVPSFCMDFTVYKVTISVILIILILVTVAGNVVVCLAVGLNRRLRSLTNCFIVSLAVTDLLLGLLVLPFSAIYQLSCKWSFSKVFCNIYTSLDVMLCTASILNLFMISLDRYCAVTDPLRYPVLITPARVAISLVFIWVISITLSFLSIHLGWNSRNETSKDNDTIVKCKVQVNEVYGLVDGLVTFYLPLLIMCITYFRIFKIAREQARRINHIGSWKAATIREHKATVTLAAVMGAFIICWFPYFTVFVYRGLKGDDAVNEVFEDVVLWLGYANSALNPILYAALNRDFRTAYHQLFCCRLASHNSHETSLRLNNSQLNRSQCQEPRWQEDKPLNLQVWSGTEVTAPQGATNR
T1 sequence (P47747 whole entry, the tested form may be a part): as above
T2 sequence (Q9Y5N1 whole entry, the tested form may be a part): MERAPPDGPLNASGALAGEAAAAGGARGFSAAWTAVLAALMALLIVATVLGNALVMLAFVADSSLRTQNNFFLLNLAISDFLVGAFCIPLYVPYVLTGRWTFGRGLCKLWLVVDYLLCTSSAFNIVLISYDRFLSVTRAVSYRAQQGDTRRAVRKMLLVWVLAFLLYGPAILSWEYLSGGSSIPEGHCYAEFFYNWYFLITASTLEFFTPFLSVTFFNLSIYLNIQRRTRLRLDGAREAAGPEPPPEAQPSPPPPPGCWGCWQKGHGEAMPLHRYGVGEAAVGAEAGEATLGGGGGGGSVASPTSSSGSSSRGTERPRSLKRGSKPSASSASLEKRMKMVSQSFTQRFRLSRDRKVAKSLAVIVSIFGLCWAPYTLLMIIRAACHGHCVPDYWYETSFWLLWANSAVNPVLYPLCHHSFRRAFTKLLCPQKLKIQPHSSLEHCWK

Row | EC50 (Histamine H2 receptor [3]) [nM] | Activity [6] [%] | Emax [6] [%] | Kb [10] [nM] | Kb (Histamine H1 receptor) [nM] | Structure (SMILES) | also measured
1 | 38 | – | – | – | – | CC(CC(=O)NC(N)=NCCCc1cnc[nH]1)c1cccs1 (stereo unspecified) | EC50 (Histamine H2 receptor [1]): 21 nM; EC50 (Histamine H4 receptor): 6.3 nM; EC50 (Histamine H3 receptor [2]): 1.64 nM; EC50 (Histamine H2 receptor [4]): 109 nM
2 | 55 | 1830 | 95 | – | – | N=C(NCCCc1c[nH]cn1)NC(=O)CC(c1ccccc1)c1ccc(F)cc1 (stereo unspecified) | pD'2 [5]: 5.39
3 | – | – | – | – | – | CC(=O)NC(=N)N | pKa [7]: 7.6
4 | – | 2630 | 99 | 2100 | – | CC(CC(=O)NC(=N)NCCCc1c[nH]cn1)c1cccs1 (stereo unspecified) | Activity (Histamine H2 receptor [8]): 1160%; Efficacy (Histamine H2 receptor [8]): 0.97; Activity (Histamine H3 receptor [9]): 1530%; Efficacy (Histamine H3 receptor [9]): 0.29; Activity [11]: 1.8%; Activity [12]: 5710%; Efficacy [12]: 1.05
5 | – | 6350 | 99 | 3000 | – | CC(CC(=O)/N=C(\N)NCCCc1c[nH]cn1)c1ccccc1 (stereo unspecified) | Activity (Histamine H2 receptor [8]): 1800%; Efficacy (Histamine H2 receptor [8]): 0.87; Activity (Histamine H3 receptor [9]): 1024%; Efficacy (Histamine H3 receptor [9]): 0.24; Activity [11]: 1.3%; Efficacy [11]: 0.35; Activity [12]: 10000%; Efficacy [12]: 1.03
6 | – | 3530 | 85 | – | – | N=C(NCCCc1c[nH]cn1)NC(=O)CC(c1ccccc1)c1ccccc1 | Activity (Histamine H2 receptor [8]): 1500%; Efficacy (Histamine H2 receptor [8]): 0.69; pD'2 [5]: 5.2; Activity [11]: 6.4%; Efficacy [11]: 0.19; Activity [12]: 19000%; Efficacy [12]: 0.93; Kb (Histamine H3 receptor [2]): 17.1 nM
7 | 166 | 607 | 97 | 9200 | 2140 | N=C(NCCCc1c[nH]cn1)NC(=O)CCc1ccccc1 | –
8 | 646 | 154 | 64 | 8700 | 9770 | N=C(NCCc1c[nH]cn1)NC(=O)CC(c1ccccc1)c1ccccc1 | pD'2 [5]: 4.55
9 | 28.2 | – | – | – | 741 | NC(=NCCCc1cnc[nH]1)NC(=O)CC(c1ccccc1)c1ccccc1 | EC50 (Histamine H2 receptor [1]): 6 nM; EC50 (Histamine H4 receptor): 8.6 nM; EC50 (Histamine H2 receptor [4]): 78 nM
10 | – | 1850 | 81 | 1200 | – | N=C(NCCCc1c[nH]cn1)NC(=O)CC(c1ccccc1)c1ccc(F)c(F)c1 (stereo unspecified) | pD'2 [5]: 6.06
11 | 51.3 | 1960 | 97 | 4900 | 11200 | N=C(NCCCc1c[nH]cn1)NC(=O)CC(c1ccccc1)c1ccccn1 (stereo unspecified) | –
12 | – | – | – | 9300 | – | CC(CCNC(=N)NC(=O)CCc1c[nH]cn1)c1ccccc1 (stereo unspecified) | Emax [13]: 45%; Emax [14]: 7%
13 | 15.8 | – | – | – | 1350 | CC(CC(=O)NC(N)=NCCCc1cnc[nH]1)c1ccccc1 (stereo unspecified) | EC50 (Histamine H2 receptor [1]): 12 nM; EC50 (Histamine H4 receptor): 15.3 nM; half-life [15]: 67 min; EC50 (Histamine H3 receptor [2]): 2.45 nM; EC50 (Histamine H2 receptor [4]): 67 nM
14 | 50.1 | 2000 | 90 | 4600 | 4680 | N=C(NCCCc1c[nH]cn1)NC(=O)CC(c1ccc(F)c(F)c1)c1nccs1 (stereo unspecified) | half-life [15]: 28 min
15 | – | 2630 | 100 | 6800 | – | N=C(NCCCc1c[nH]cn1)NC(=O)CC(c1ccccc1)c1nccs1 (stereo unspecified) | Activity (Histamine H2 receptor [8]): 1000%; Efficacy (Histamine H2 receptor [8]): 0.8; Activity [11]: 1%; Activity [12]: 8570%; Efficacy [12]: 0.94; Kb (Histamine H3 receptor [2]): 113 nM
16 | – | – | – | – | – | CC(CCN=C(N)NC(=O)CCc1cnc[nH]1)c1ccccc1 (stereo unspecified) | pA2 (Histamine H2 receptor [16]): 5.19
17 | 56.2 | 1780 | 94 | 7100 | 1820 | N=C(NCCCc1c[nH]cn1)NC(=O)CCCc1ccccc1 | –
18 | 20 | 5000 | 100 | – | 3390 | Cc1[nH]cnc1CSCCNC(=N)NCCCc1c[nH]cn1 [IMPROMIDINE] | –
19 | 204 | 490 | 76 | 1400 | – | N=C(NCCCc1c[nH]cn1)NC(=O)CC(c1ccc(F)cc1)c1ccc(F)cc1 | pD'2 [5]: 5.95
20 | – | – | – | – | – | N=C(N)N [GUANIDINE] | pKa [7]: 12.5
21 | 372 | 269 | 89 | 1100 | 741 | N=C(NCCCc1c[nH]cn1)NC(=O)CCCC1CCCCC1 | –
22 | 468 | 211 | 86 | – | 562 | N=C(NCCCc1c[nH]cn1)NC(=O)CCCCc1ccccc1 | –
23 | 38 | – | – | – | 4680 | NC(=NCCCc1cnc[nH]1)NC(=O)CC(c1ccccc1)c1nccs1 (stereo unspecified) | EC50 (Histamine H2 receptor [1]): 14 nM; EC50 (Histamine H4 receptor): 66.3 nM; EC50 (Histamine H2 receptor [4]): 120 nM

Row | Structure (SMILES) | EC50 (Histamine H2 receptor [3]) [nM] | Activity [6] [%] | Emax [6] [%] | Kb [10] [nM] | Kb (Histamine H1 receptor) [nM] | also measured
24 | N=C(NCCCc1c[nH]cn1)NC(=O)c1ccccc1 | 1170 | 86 | 89 | 15800 | – | pA2 (Histamine H1 receptor): > 5
